The values that follow come from article PMC9575405 (ACS infectious diseases, 2021).

Assay [1] has as its system S. aureus ATCC 13709 (Smith). Briefly: Mouse abscess infection model. The class given is in vivo. To be noted: after 26 h; orally at 20 mg/kg. The method, boiled down:
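Female CD-1 mice were infected s.c. in the right flank under anaesthesia with 0.25 mL inoculum (OD625 0.1 saline suspension from plate culture; target 1.0×10^6, actual 1.4×10^6 CFU/mouse) mixed with […] beads. From 2 h post-infection, test compounds were injected into the abscess (100 uL), repeated 12 h later; positive control was oral. Five per group; T=0 group sampled. Abscess CFU at 26 h; mean and SD.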

Assay [2] deals with S. aureus Smith. The experiment in a line: Mouse septicemia model. The class given is in vivo. To be noted: 10 mg/kg i.v., five mice. Summed up: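 CD-1 female mice (18–20 g), acclimated 5 days, were infected i.p. with 0.5 ml of S. aureus (overnight liquid culture diluted 1:10, grown 5 h shaking) diluted in 5% hog gastric mucin, pH 7.4, to give ≥90% mortality within 48 h (1.6 × 10^6 CFU). Single slow i.v. bolus at 10 mL/kg 1 h post-infection. Five mice per treatment group; ten vehicle-dosed infection controls. Read-out: survival.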

Turning to `CC(=O)NC[C@H]1CN(c2ccc(N3CCOCC3)c(F)c2)C(=O)O1` [linezolid], in assay [1], the “increase in CFUs” value was 1 log10.

As for `CN[C@H](CC(C)C)C(=O)N[C@H]1C(=O)N[C@@H](CC(N)=O)C(=O)N[C@H]2C(=O)N[C@H]3C(=O)N[C@H](C(=O)N[C@H](C(=O)O)c4cc(O)cc(O)c4-c4cc3ccc4O)[C@H](O)c3ccc(c(Cl)c3)Oc3cc2cc(c3O[C@@H]2O[C@H](CO)[C@@H](O)[C@H](O)[C@H]2O[C@H]2C[C@](C)(N)[C@H](O)[C@H](C)O2)Oc2ccc(cc2Cl)[C@H]1O` [vancomycin], the survival result in assay [2] is “all five mice”.
